Data taken from ChEMBL document CHEMBL3797076, “5-HT2 receptor affinity, docking studies and pharmacological evaluation of a series of 1,3-disubstituted thiourea derivatives” (Eur J Med Chem, 2016).
Active and inactive are the calls of the source. The calls are words filed in the database; no cut-off is given here.

What follows are compounds tested on Mus musculus (assay: Neurotoxicity in Albino Swiss mouse assessed as induction of myorelaxation at 0.0125 to 0.1 ED50, ip after 60 mins by chimney test). Conditions: in vivo, 1 h.
Format: toxicity, organism-based

Structure (SMILES)	Activity
COc1ccc(NC(=S)Nc2cccc(C(F)(F)F)c2)cc1	Non-toxic

These compounds were tested on Mus musculus (assay: Toxicity in ip dosed Albino Swiss mouse assessed as loss of righting reflex administered 60 mins before test measured up to 48 hrs). Conditions: in vivo.
Format: organism-based
Outline: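 Acute toxicity in male Albino Swiss mice by Litchfield-Wilcoxon method: ED50 for loss of righting reflex after i.p. dosing, observed at 15, 30, 60, 180 min and 24, 48 h.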

Structure (SMILES)	ED50
COc1ccc(NC(=S)Nc2cccc(C(F)(F)F)c2)cc1	771.4 mg/kg

What follows are compounds tested on Mus musculus (assay: Inhibition of (+/-)DOI-induced head twitch response in Albino Swiss mouse at 5 mg/kg, ip administered 60 mins before (+/-)DOI injection measured for 20 mins relative to untreated control). Conditions: not given.
Format: functional
Outline: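 Male Albino Swiss mice; compounds suspended in 0.5% methylcellulose, injected i.p. 60 min before (±)DOI 2.5 mg/kg i.p.; head twitches counted over 20 min. Mean ± SEM, percent reduction versus DOI-treated group; one-way ANOVA with Bonferroni post hoc test.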

Structure (SMILES)	inhibition in vivo at 5 mg/kg
O=C(c1ccc(F)cc1)C1CCN(CCn2c(=O)[nH]c3ccccc3c2=O)CC1 [KETANSERIN]	100%

What follows are compounds tested on Mus musculus (assay: Inhibition of 5-HTP-induced head twitch response in ddY mouse at >=1 mg/kg, po administered 1 hr before 5-HTP injection measured after 30 mins relative to untreated control). Conditions: not given.
Format: functional

Structure (SMILES)	inhibition (INH)
O=C(c1ccc(F)cc1)C1CCN(CCn2c(=O)[nH]c3ccccc3c2=O)CC1 [KETANSERIN]	>80%
Cc1nc2sccn2c(=O)c1CCN1CCC(=C(c2ccc(F)cc2)c2ccc(F)cc2)CC1 [RITANSERIN]	>80%

What follows are compounds tested on Mus musculus (assay: Neurotoxicity in Albino Swiss mouse assessed as impairment in motor coordination at 0.0125 to 0.1 ED50, ip after 60 mins by chimney test). Conditions: in vivo, 1 h.
Format: toxicity, organism-based

Structure (SMILES)	Activity
COc1ccc(NC(=S)Nc2cccc(C(F)(F)F)c2)cc1	Non-toxic

Each compound was assayed on Mus musculus (assay: Toxicity in Albino Swiss mouse assessed as inhibition of spontaneous locomotor activity at 0.1 ED50, ip administered 60 mins before test measured for 30 mins by photoresistor actometer analysis). Conditions: in vivo, 0.5 h.
Format: organism-based
Outline: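 Spontaneous locomotion of single male Albino Swiss mice recorded in two-beam photoresistor actometers as beam crossings for 30 min, beginning 60 min after i.p. compound (suspension in 0.5% methylcellulose).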

Structure (SMILES)	Activity
O=[N+]([O-])c1cc(NC(=S)Nc2ccccc2Cl)ccc1Cl	Non-toxic
O=C(NC(=S)Nc1ccc(Cl)c([N+](=O)[O-])c1)c1ccccc1	Non-toxic
COc1ccc(NC(=S)Nc2cccc(C(F)(F)F)c2)cc1	Non-toxic

Each compound was assayed on Mus musculus (assay: Inhibition of 5-HTP-induced head twitch response in Albino Swiss mouse at 0.1 ED50, ip administered 60 mins before 5-HTP injection relative to untreated control). Conditions: not given.
Format: functional
Outline: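 Male Albino Swiss mice given compound i.p. (0.1 ED50, 0.5% methylcellulose) 60 min before the test; L-5-HTP 230 mg/kg i.p. injected immediately before. Head twitches counted; mean ± SEM, Dunnett's test vs control.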

Structure (SMILES)	inhibition
COc1ccc(NC(=S)Nc2cccc(C(F)(F)F)c2)cc1	inactive

These compounds were tested on Mus musculus (assay: Neurotoxicity in Albino Swiss mouse assessed as impairment in motor coordination at 0.0125 to 0.1 ED50, ip after 60 mins by rotarod test). Conditions: in vivo, 1 h.
Format: toxicity, organism-based

Structure (SMILES)	Activity
COc1ccc(NC(=S)Nc2cccc(C(F)(F)F)c2)cc1	Non-toxic

The compounds below were run against 5-hydroxytryptamine receptor 2A (Rattus norvegicus, UniProt P14842) (assay: Displacement of [3H]ketanserin from 5HT2A receptor in Sprague-Dawley rat brain cortex incubated for 15 mins). Conditions: not given.
5-hydroxytryptamine receptor 2A, sequence (P14842 whole entry): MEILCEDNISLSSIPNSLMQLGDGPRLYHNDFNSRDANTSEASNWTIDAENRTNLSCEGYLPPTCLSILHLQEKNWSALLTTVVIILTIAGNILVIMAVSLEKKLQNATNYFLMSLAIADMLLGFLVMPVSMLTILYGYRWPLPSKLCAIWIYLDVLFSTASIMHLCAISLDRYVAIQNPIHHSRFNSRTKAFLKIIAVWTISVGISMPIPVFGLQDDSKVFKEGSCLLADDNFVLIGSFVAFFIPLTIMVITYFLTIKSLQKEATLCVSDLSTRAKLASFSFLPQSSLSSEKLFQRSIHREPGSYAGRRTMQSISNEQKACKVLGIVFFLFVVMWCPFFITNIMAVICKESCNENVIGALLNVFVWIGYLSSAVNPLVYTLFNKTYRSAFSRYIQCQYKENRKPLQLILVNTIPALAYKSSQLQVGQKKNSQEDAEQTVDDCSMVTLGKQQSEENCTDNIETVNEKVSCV
Outline: (§1)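 Rat frontal cortex homogenized in 50 mM Tris-HCl, 0.5 mM EDTA, 10 mM MgCl2, pH 7.4, washed, resuspended with 0.1% ascorbate and pargyline. Triplicates: 5-HT2A used 0.4 nM [3H]ketanserin, cinanserin for nonspecific binding; 5-HT2C used 1 nM [3H]mesulergine, mianserin nonspecific, 100 nM spiperone added. 15 min at 37 C, glass-fiber filtration.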

Ki	Structure (SMILES)
> 10 µM	O=[N+]([O-])c1cc(NC(=S)Nc2ccccc2)ccc1Cl
> 10 µM	O=[N+]([O-])c1cc(NC(=S)Nc2ccccc2Cl)ccc1Cl
> 10 µM	O=C(NC(=S)Nc1ccc(Cl)c([N+](=O)[O-])c1)c1ccccc1
> 10 µM	COc1ccc(NC(=S)Nc2cccc(C(F)(F)F)c2)cc1

Each compound was assayed on Mus musculus (assay: Increase in body temperature in Albino Swiss mouse at 0.1 ED50, ip administered 60 mins before test measured 30 to 90 mins post dose). Conditions: not given.
Format: functional, organism-based
Outline: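 Normothermic male Albino Swiss mice; rectal temperature by thermistor thermometer. Baseline taken as mean of readings at 60 and 30 min before dosing; i.p. dose (0.1 ED50, 0.5% methylcellulose vehicle) then readings at 30, 60, 90, 120 min (to 180 min for some). Change = final minus initial; Bonferroni post hoc test.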

Structure (SMILES)	Activity
COc1ccc(NC(=S)Nc2cccc(C(F)(F)F)c2)cc1	Active

These compounds were tested on Mus musculus (assay: Neurotoxicity in Albino Swiss mouse assessed as induction of myorelaxation at 0.0125 to 0.1 ED50, ip after 60 mins by rotarod test). Conditions: in vivo, 1 h.
Format: toxicity, organism-based

Structure (SMILES)	Activity
COc1ccc(NC(=S)Nc2cccc(C(F)(F)F)c2)cc1	Non-toxic

Each compound was assayed against T1, 5-hydroxytryptamine receptor 2C (Rattus norvegicus, UniProt P08909) (assay: Displacement of [3H]mesulergine from 5HT2C receptor in Sprague-Dawley rat brain cortex incubated for 15 mins). Conditions: not given.
T1 sequence (P08909 whole entry): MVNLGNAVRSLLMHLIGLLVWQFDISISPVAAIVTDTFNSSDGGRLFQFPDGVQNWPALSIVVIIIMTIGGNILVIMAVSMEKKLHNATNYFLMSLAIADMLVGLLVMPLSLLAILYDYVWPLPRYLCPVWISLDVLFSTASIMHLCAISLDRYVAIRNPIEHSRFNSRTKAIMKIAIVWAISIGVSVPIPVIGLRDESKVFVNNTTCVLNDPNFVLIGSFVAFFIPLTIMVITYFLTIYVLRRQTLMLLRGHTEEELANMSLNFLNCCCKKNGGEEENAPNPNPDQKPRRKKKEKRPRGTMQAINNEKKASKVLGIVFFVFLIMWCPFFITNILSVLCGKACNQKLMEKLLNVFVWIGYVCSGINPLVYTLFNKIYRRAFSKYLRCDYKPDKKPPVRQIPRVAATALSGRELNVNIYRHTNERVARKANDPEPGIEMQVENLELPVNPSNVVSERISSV
Outline: as §1

Ki	Structure (SMILES)
> 10 µM	O=[N+]([O-])c1cc(NC(=S)Nc2ccccc2)ccc1Cl
> 10 µM	O=[N+]([O-])c1cc(NC(=S)Nc2ccccc2Cl)ccc1Cl
> 10 µM	O=C(NC(=S)Nc1ccc(Cl)c([N+](=O)[O-])c1)c1ccccc1
> 10 µM	COc1ccc(NC(=S)Nc2cccc(C(F)(F)F)c2)cc1

What follows are compounds tested on Mus musculus (assay: Inhibition of amphetamine-induced hyperlocomotion in Albino Swiss mouse at 0.1 ED50, ip administered 60 mins prior to test measured for 30 mins by photoresistor actometer analysis). Conditions: not given.
Format: functional
Outline: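 Single male Albino Swiss mice; compound i.p. 60 min and amphetamine 5 mg/kg s.c. 30 min before test. Photoresistor actometers (circular cage, two light beams) counted beam crossings over 30 min; mean ± SEM, Dunnett's test vs control.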

Structure (SMILES)	inhibition
COc1ccc(NC(=S)Nc2cccc(C(F)(F)F)c2)cc1	Active

These compounds were tested on Mus musculus (assay: Anticonvulsant activity in Albino Swiss mouse assessed as protection against pentetrazol-induced clonic seizure at 0.1 ED50, ip administered 60 mins prior to test relative to untreated control). Conditions: not given.
Format: functional
Outline: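 Male Albino Swiss mice (18-30 g); compound given i.p. as suspension in 0.5% methylcellulose 60 min before test; pentylenetetrazole 110 mg/kg s.c. Scored as number of mice with clonic seizures, tonic convulsions and deaths per animals tested; Fisher's exact test vs solvent control.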

Structure (SMILES)	Activity
COc1ccc(NC(=S)Nc2cccc(C(F)(F)F)c2)cc1	inactive
